Structures are written as SMILES. Like-named read-outs stand apart in the source and are kept apart here.

For data set [1], the system named is Huh-7 cells. The data set can be described thus: CCK-8 cell viability and IC50 measurement, Huh-7. It counts as cell-based, human. The conditions noted are these: read-out: IC50 Huh-7. The method, boiled down: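 Huh-7 cells (ATCC) in DMEM or RPMI 1640 with 10% FBS, 37°C, 5% CO2; seeded 3 × 10^3 cells/well and left to adhere overnight. […] CCK-8 added for 1 h, A450 read. Viability as % of control; IC50 from inhibition by nonlinear regression. n > 5; mean ± SE.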

For data set [2], the target named is MET receptor tyrosine kinase (RTK). As to conditions: read-out: IC50 MET receptor tyrosine kinase; cited from earlier work.
The next data set has as its system ABHD6. As to conditions: cited from earlier work.
The subject of data set [3] is Huh-7 cells. The data set can be described thus: Western blot protein expression analysis. The conditions noted are these: 10 μM, 72 h. It counts as cell-based, human. A digest of the protocol:
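Huh-7 cells in 12-well plates were treated with 10 μM test compound for 72 h. Whole-cell protein was extracted in RIPA buffer with protease/phosphatase inhibitors and immunoblotted for γH2AX, caspase-3, caspase-9, PARP, cyclin D, cyclin E, LC3 and β-actin. Six replicates per group; mean ± SEM, two-tailed t-test.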
In general terms: Immunoblotting shows a protein as a band on a membrane.

Data set [4] has as its system Huh-7 cells. The data set can be described thus: Apoptosis assay. It counts as cell-based, human. As to conditions: 5, 10, 20 μM, 72h.
Data set [5] has as its system Huh-7 cells. The data set can be described thus: RT-PCR gene expression analysis. The conditions noted are these: 10 μM, 72 h. It counts as cell-based, human. A digest of the protocol:
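Huh-7 cells in 12-well plates were treated with 10 μM test compound for 72 h. Total RNA was extracted with TRIzol, and gene expression was measured by SYBR Green real-time PCR using specific primer pairs.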

Data set [6] concerns Huh-7 cells. The data set can be described thus: DNA damage staining. It counts as cell-based, human. As to conditions: 5, 10, 20 μM, 24h. The method, boiled down: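 Huh-7 cells seeded at 3 × 10^3 cells/well and exposed to test compound at 0, 5, 10 or 20 μM for 24 h. Stained with a DNA damage detection kit (nuclei blue, DNA-damaged cells green), then imaged by fluorescence microscopy. 5–6 replicates per group.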

In data set [7] the test system is Huh-7 cells. The data set can be described thus: Autophagy staining assay. It counts as cell-based, human. As to conditions: 5, 10, 20 μM, 24 h, MDC probe. The method, boiled down: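 Huh-7 cells were seeded at 3 × 10^3 cells/well and exposed to 0, 5, 10 or 20 μM test compound for 24 h. Medium was removed, and cells were stained with monodansylcadaverine for 1 h in the dark at 37°C, then imaged by confocal microscopy. Replicates: 5–6 per group.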

For data set [8], the system named is Huh-7 cells. The data set can be described thus: Live and dead cell staining. It counts as cell-based, human. The conditions noted are these: 5, 10, 20 μM, 24h. A digest of the protocol: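 Huh-7 cells seeded at 3 × 10^3 cells/well and incubated overnight. Treated with test compound at 0, 5, 10 or 20 μM for 24 h, then stained with Calcein-AM and PI for 1 h in the dark and imaged by fluorescence confocal microscopy. 5–6 replicates per group.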

A further data set concerns Female KM mice. The data set can be described thus: Acute oral toxicity test. As to conditions: 500 mg/kg, intragastric administration. It counts as in vivo. The method, boiled down:
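Female Kunming mice (SPF, 8 weeks), acclimated 7 days with free water on a 12 h light/dark cycle; 6 per group. Test compound at 500 mg/kg given intragastrically in 5% DMSO + 40% PEG300 + 1% Tween 80 + 54% saline; controls received an equal volume of vehicle. Body weight and appearance were followed for 14 days. Heart, liver, spleen, lungs and kidneys were then weighed for organ coefficients and examined by H&E histology.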

By IC50 is commonly meant the concentration that inhibits the measured activity by half. Take `O=C(Nc1ccc(-c2cn(Cc3ccc(Br)cc3)nn2)cc1)Nc1ccccc1Br` [Compound 5e, 1-(4-(1-(4-Bromobenzyl)-1H-1,2,3-Triazol-4-Yl)phenyl)-3-(2-Bromophenyl)urea]: the IC50 with Huh-7 cells [1] (Homo sapiens, Huh-7, 72 h) was above 50 µM.
On the same count and under the same terms, the result for `O=C(Nc1ccc(Cl)cc1)Nc1ccc(-c2cn(Cc3ccc(Cl)cc3)nn2)cc1` [Compound 5a, 1-(4-(1-(4-Chlorobenzyl)-1H-1,2,3-Triazol-4-Yl)phenyl)-3-(4-Chlorophenyl)urea] reads above 50 µM.
Take `O=C(NCCN1CCOCC1)Nc1nc2ccc(Sc3nnc4ccc(-c5ccc(F)cc5)nn34)cc2s1` [II]: the 50% inhibitory concentration (IC50) in data set [2] was 0.0042 µM.
With `O=C(Nc1ccc(-c2cn(Cc3ccc(Cl)cc3)nn2)cc1)Nc1ccccc1Br` [Compound 5d, 1-(2-Bromophenyl)-3-(4-(1-(4-Chlorobenzyl)-1H-1,2,3-Triazol-4-Yl)phenyl)urea], the half-maximal inhibitory concentration (IC50) in the data set with Huh-7 cells [1] (Homo sapiens, Huh-7, 72 h) is above 50 µM.
On to `O=C(NCc1cn(Cc2ccc(Cl)cc2)nn1)Nc1ccccc1Br` [Compound 7d, 1-(2-Bromophenyl)-3-((1-(4-Chlorobenzyl)-1H-1,2,3-Triazol-4-Yl)methyl)urea], for which, in the data set with Huh-7 cells [1] (Homo sapiens, Huh-7, 72 h), the half-inhibitory concentration (IC50) was above 50 µM.
On the same count and under the same terms, then `O=C(NCc1cn(Cc2ccc(Br)cc2)nn1)Nc1ccc(Cl)cc1` [Compound 7c, 1-((1-(4-Bromobenzyl)-1H-1,2,3-Triazol-4-Yl)methyl)-3-(4-Chlorophenyl)urea], with above 50 µM; and `O=C(NCc1cn(Cc2cccc(Cl)c2)nn1)Nc1ccc(Cl)cc1` [Compound 7b, 1-((1-(3-Chlorobenzyl)-1H-1,2,3-Triazol-4-Yl)methyl)-3-(4-Chlorophenyl)urea], with above 50 µM.
In the case of `O=C(c1cccc(-c2ccc(-c3cn(C(=O)N4CCCCC4c4ccccc4)nn3)cc2)c1)N1CCCCC1` (stereo not drawn) [KT185], in the data set on ABHD6, the in vivo selectivity result is “exceptional in vivo selectivity”.
Turning to `O=C(Nc1ccc(Cl)cc1)Nc1ccc(-c2cn(Cc3ccc(Br)cc3)nn2)cc1` [Compound 5c, 1-(4-(1-(4-Bromobenzyl)-1H-1,2,3-Triazol-4-Yl)phenyl)-3-(4-Chlorophenyl)urea], the IC50 in the data set on Huh-7 cells [1] (Homo sapiens, Huh-7, 72 h) is above 50 µM.
On to `O=c1[nH]cc(F)c(=O)[nH]1` [Compound 5-FU, reference compound], for which, in the data set with Huh-7 cells [1] (72-hour exposure, CCK-8), the IC50 came out at 39 ± 0.56 µM.
On to `O=C(NCc1cn(Cc2ccc(Cl)cc2)nn1)Nc1ccc(Cl)cc1` [Compound 7a, 1-((1-(4-Chlorobenzyl)-1H-1,2,3-Triazol-4-Yl)methyl)-3-(4-Chlorophenyl)urea], for which, in the data set with Huh-7 cells [1] (Homo sapiens, Huh-7, 72 h), the IC50 is above 50 µM.
`O=C(Nc1cccc(-c2cn(Cc3ccc(Br)cc3)nn2)c1)Nc1ccccc1Br` [Compound 3e, 1-(3-(1-(4-Bromobenzyl)-1H-1,2,3-Triazol-4-Yl)phenyl)-3-(2-Bromophenyl)urea]: in the data set with Huh-7 cells [3], the H2AX protein expression result is “significantly increased”. For the same compound, the apoptotic cells entry in the data set on Huh-7 cells [4] is “dose-dependent increases in apoptotic cells”. The IC50 in the data set with Huh-7 cells [1] (Homo sapiens, Huh-7, 72 h) stood at 12.2 ± 1.31 µM. Further, in the data set with Huh-7 cells [5], the “DNA damaged genes and autophagy genes (mRNA)” value is “not changed”; the “expression of Bcl2 (mRNA)” value was “increased largely”; the “expression of Gpx4 and TNFa (mRNA)” value is listed as “also increased”. For the same compound, the DNA damage result with Huh-7 cells [6] is given as “significantly stimulated DNA damage in a concentration-dependent manner”. The “autophagosome in tumor cells” value in the data set on Huh-7 cells [7] is “increased dramatically”. For the same compound, the “Dead and living cells staining” value in the data set with Huh-7 cells [8] is reported as “dead cells were increased significantly in a dose-dependent manner”.
`O=C(Nc1ccc(Cl)cc1)Nc1ccc(-c2cn(Cc3cccc(Cl)c3)nn2)cc1` [Compound 5b, 1-(4-(1-(3-Chlorobenzyl)-1H-1,2,3-Triazol-4-Yl)phenyl)-3-(4-Chlorophenyl)urea]: the IC50 in the data set on Huh-7 cells [1] (Homo sapiens, Huh-7, 72 h) is above 50 µM.
Still for that read-out and setting: the result for `O=C(NCc1cn(Cc2ccc(Br)cc2)nn1)Nc1ccccc1Br` [Compound 7e, 1-((1-(4-Bromobenzyl)-1H-1,2,3-Triazol-4-Yl)methyl)-3-(2-Bromophenyl)urea] reads above 50 µM.
`O=C(Nc1ccc(Cl)cc1)Nc1cccc(-c2cn(Cc3ccc(Br)cc3)nn2)c1` [Compound 3c, 1-(3-(1-(4-Bromobenzyl)-1H-1,2,3-Triazol-4-Yl)phenyl)-3-(4-Chlorophenyl)urea]: the mortality entry in the data set on Female KM mice (14-day observation, female KM mice) was “no mortality”. In addition, the “body weight vs vehicle control group” value with Female KM mice (14 days, all time points) is on record as “no statistically significant differences”. Also, the “organ coefficient and histopathological assessments of major organs” value in the data set on Female KM mice (cardiac, hepatic, splenic, pulmonary, renal tissues) is “no detectable toxicological alterations”. For the same compound, in the data set on Huh-7 cells [4], the apoptotic cells result is on record as “dose-dependent increases in apoptotic cells”. Further, the half-inhibitory concentration (IC50) in the data set with Huh-7 cells [1] (Homo sapiens, Huh-7, 72 h) worked out at 10.2 ± 1.32 µM. In the data set on Huh-7 cells [5], the “expression of Keap1 (mRNA)” value is on record as “upregulated”; the “expression of oxidative stress genes Nrf2, Gpx4, TNFa (mRNA)” value is “no significant changes”; the “expressions of p53, p21, H2AX, Bcl2, caspase6, caspase7, ATG5 and ATG7 (mRNA)” value is on record as “did not influence”. Moreover, in the data set on Huh-7 cells [6], the DNA damage entry is listed as “significantly stimulated DNA damage in a concentration-dependent manner”. In addition, the “autophagosome in tumor cells” value in the data set on Huh-7 cells [7] was “increased dramatically”. Moreover, the “Dead and living cells staining” value with Huh-7 cells [8] is recorded as “dead cells were increased significantly in a dose-dependent manner”.
